According to the array DNA melting data of Ke et al. (doi:10.1101/2024.01.08.574731):

Key:
[1] = melting temperature; fluorescence melt of hairpins on a sequencing array, two-state fit, raised by 9.35 °C to match UV melts; settings: sodium 0.088 M
Method in brief: (§1)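 Library hairpins on a sequenced MiSeq flow cell carried annealed Cy3 and quencher oligos, and their Cy3 fluorescence was imaged in 50 mM Na-HEPES pH 8.0 with 25 mM NaCl, in 2.5 °C steps up to 60 °C. Signals were normalised to Cy3 before quenching and to control constructs. Melting temperature and folding enthalpy were obtained from bootstrapped two-state fits, combined by inverse-variance weighting across four replicates, and the fitted temperatures were then raised by 9.35 °C to match UV melts.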

[2] = folding enthalpy; higher = less favourable; fluorescence melt of hairpins on a sequencing array, two-state fit; settings: sodium 0.088 M
Method in brief: as §1

Sequence	Tm [1] [°C]	folding enthalpy [2] [kcal/mol]
CGTACGGAAACGTTAACG ((((((....)))..)))	37.3	-16.7
GGGCTCGAAAGAGGCCC ((((((....))).)))	69	-14.3
GCGGTCGAAAGACATCGC ((((((....)))..)))	49.1	-20.7
GATCTCAATAGAGATC ((((((....))))))	53.3	-38.5
GTTGGAGAAATCCAAC ((((((....))))))	52	-32
GATCATTCCTATGATC ((((((....))))))	49.7	-31.5
GCTATAGGAAACTGTAGC ((((.((....)).))))	43.5	-32.8
GCCCCACGAAAGTGAGGC (((.(((....))).)))	55.8	-37.8
GAGAACGAAAGTTACTC ((((((....))).)))	31.1	-12.4
CGCTCGGAAACGACCGCG ((((((....)))..)))	38.6	-21.6
GCACTTCGAAAGAATGC (((.(((....))))))	41.5	-31.2
GTTGTCGAAAGACATAAC ((((((....)))..)))	32.6	-13.3
GGTCGCCGAAAGGCAACC (((.(((....))).)))	56.1	-24.6
GCGATACGAAAGTACCGC (((.(((....))).)))	54.2	-43.2
GCACAGGAAACTGTGC ((((((....))))))	67	-36.1
GGCGTCCCGAAAGGGGCC (((..(((....))))))	50.4	-14.3
CAGAAGAAATTCTG (((((....)))))	33.8	-12.7
GGTATGAAAATACC (((((....)))))	47.5	-20.9
GAGTCGGGAAACCGGTTC ((..(((....)))..))	32.8	-15.6
GATCGTTTTTACGATC ((((((....))))))	56.9	-44.7
GCTGAACGAAAGTTAGC (((.(((....))))))	44.1	-26
GATCCGATCACGGATC ((((((....))))))	59.5	-40.6
GCATTCCGAAAGGACTGC (((.(((....))).)))	50.8	-22.2

Sequence	Tm [1] [°C]	folding enthalpy [2] [kcal/mol]
GTCTCAGAAATGAGAC ((((((....))))))	53.8	-41.8
GGCCTACGAAAGTACGCC (((.(((....))).)))	47.4	-26.4
GCTACGCGAAAGCCTCGC ((.(.((....)).).))	18.1	-7.35
GTCAACGCGAAAGCGGAC (((..(((....))))))	42	-15.3
GAAATCGGAAACGATCTC ((.((((....)))).))	29.3	-17.4
GCCGCGCGAAAGCATGGC (((..((....))..)))	60.1	-26.7
GATCGTAGCACGATC ((((((...))))))	56.5	-34.8
GTGGGAACGAAAGTTCAC (((..(((....))))))	54.9	-34.3
GTAAGTGAAAACTTAC ((((((....))))))	48.7	-27.4
GATCCATGGTTGGATC ((((((....))))))	51.3	-42.8
GGCGAAGGAAACTTCACC ((.((((....)))).))	42.6	-32.8
GAACTCGGAAACGGGTTC ((((.((....)).))))	50.4	-35.1
GATCGCGAAAGCGCATC ((((((....))).)))	51.4	-15.3
GTCGCGGGAAACCGTGAC (((.(((....))).)))	59.8	-35.2
GCGTTGCGAAAGCCTCGC (((..((....))..)))	58.1	-18.5
TTCCCGAAAGGGAA (((((....)))))	56.1	-24
GATCCTTTTCAGGATC ((((((....))))))	52.6	-32.6
GGTGCAGCGAAAGCTACC (((..(((....))))))	39.1	-13.6
GAGTAGGCGAAAGCCCTC (((..(((....))))))	35.4	-10.8
GAGAGCGGAAACGCCCTC (((.(((....))).)))	47.2	-16.7
GATCGCTCCGGCGATC ((((((....))))))	68.4	-39.2
GTAGGCGAAAGCCACTAC ((((((....)))..)))	47.3	-11.9
GCACGGGGAAACCCATGC (((.(((....))).)))	47	-29.5

Sequence	Tm [1] [°C]	folding enthalpy [2] [kcal/mol]
GAGAAACGAAAGTTGCTC (((.(((....))).)))	48.8	-28
GGAGAGGAAACTCTCC ((((((....))))))	56.9	-35.1
GCTATGCGAAAGCGTAGC ((((.((....)).))))	65.7	-34.5
GTAGCTCGAAAGAGTTAC (((.(((....))).)))	50.6	-33.6
TCGCTGAAAAGCGA (((((....)))))	68.8	-17.4
GGCTTCGGAAACGAGGCC (((.(((....))).)))	58.8	-46.7
GAACGCGAAAGCGCTTTC ((((((....)))..)))	29.7	-8.13
GATCTTGAACAAGATC ((((((....))))))	49.2	-34.8
GATCGATAGTTCGATC ((((((....))))))	50.8	-39.3
GTCCCGCGAAAGCGCGAC (((.(((....))).)))	49.5	-21.4
GCCACGCGAAAGCATAGC ((.(.((....)).).))	26.7	-9.06
GCGCGGCGAAAGCCCTGC ((..(((....)))..))	50.1	-13.5
GACAGCGCGAAAGCGGTC (((..(((....))))))	41.8	-11.4
GTTGATCCGAAAGGAAAC (((..(((....))))))	27.6	-20.8
GGACACGGAAACGCGTCC ((((.((....)).))))	54.6	-46.4
GCGACGCGAAAGCCTCGC ((((.((....)).))))	60.4	-33.3
GATCAACAGGTTGATC ((((((....))))))	51.4	-36.2
GCACACGCGAAAGCGTGC (((..(((....))))))	45	-5.12
GTTAGTGGAAACGTTAAC ((((..(....)..))))	27.6	-10.1
GATGCCGAAAGGCTAATC ((((((....)))..)))	30.1	-9.64
GAGGGCGAAAGCCTCTC ((((((....))).)))	53.2	-16.1
TAGTCGAAAGACTA (((((....)))))	49.6	-17.4
GATCGCACACGCGATC ((((((....))))))	68.2	-38

Sequence	Tm [1] [°C]	folding enthalpy [2] [kcal/mol]
GCTTCATCGAAAGATAGC (((..(((....))))))	28.3	-13
GGGTACGGAAACATACCC (((((.(....).)))))	40.2	-33.1
GACTGCCGAAAGGCCGTC (((.(((....))).)))	53.4	-25
GCCTTCGAAAGAAGGGC ((((((....))).)))	63.1	-15
GACATCGGAAACAATGTC (((((.(....).)))))	34.1	-33
GATCCTCGCTAGGATC ((((((....))))))	51.2	-35.6
GCCGACGGAAACGTCAGC ((.((((....)))).))	49.6	-23.6
GTTTCCGAAAGGAGTAAC ((((((....)))..)))	28.8	-12.6
GGTGAGGAAACTCACC ((((((....))))))	61.6	-35
ATTCAGAAATGAAT (((((....)))))	29.3	-11.5
GATCTTATGAAAGATC ((((((....))))))	40.6	-30.6
CGCTCGGAAACGAAAGCG ((((((....)))..)))	47.2	-27.8
GCGTACCCGAAAGGGCGC (((..(((....))))))	56.4	-22.1
GCTCGGCGAAAGCCCTGC ((..(((....)))..))	53.4	-7.65
GGACAGGCGAAAGCCTCC (((..(((....))))))	31.1	-9.93
GATTAACGAAAGTTTATC (((.(((....))).)))	34.9	-22.8
GTCCTCGAAAGAGCCGAC ((((((....)))..)))	26.7	-12.4
GATCATTCGGATGATC ((((((....))))))	48.1	-35.5
GATCCAGAGCTGGATC ((((((....))))))	50.4	-37.6
GTGTGTTCGAAAGAACAC (((..(((....))))))	64.2	-15.7
GATCCGACGACGGATC ((((((....))))))	56.7	-36.6
GACGGACGAAAGTCTGTC (((.(((....))).)))	60.5	-35.3
GATCTGACCGCAGATC ((((((....))))))	48	-27.4
